In ChEMBL document CHEMBL1124558, “Differential effects of a series of hydroxamic acid derivatives on 5-lipoxygenase and cyclooxygenase from neutrophils and 12-lipoxygenase from platelets and their in vivo effects on inflammation and anaphylaxis” (J Med Chem, 1989):
One block for each molecule: values may come before it.

Assays:
[1] = target: T1, Arachidonate 12-lipoxygenase (Rattus norvegicus) (UniProt Q02759); experiment: In vitro inhibitory activity against rat platelet 12-lipoxygenase at 10 uM
T1 sequence (whole entry): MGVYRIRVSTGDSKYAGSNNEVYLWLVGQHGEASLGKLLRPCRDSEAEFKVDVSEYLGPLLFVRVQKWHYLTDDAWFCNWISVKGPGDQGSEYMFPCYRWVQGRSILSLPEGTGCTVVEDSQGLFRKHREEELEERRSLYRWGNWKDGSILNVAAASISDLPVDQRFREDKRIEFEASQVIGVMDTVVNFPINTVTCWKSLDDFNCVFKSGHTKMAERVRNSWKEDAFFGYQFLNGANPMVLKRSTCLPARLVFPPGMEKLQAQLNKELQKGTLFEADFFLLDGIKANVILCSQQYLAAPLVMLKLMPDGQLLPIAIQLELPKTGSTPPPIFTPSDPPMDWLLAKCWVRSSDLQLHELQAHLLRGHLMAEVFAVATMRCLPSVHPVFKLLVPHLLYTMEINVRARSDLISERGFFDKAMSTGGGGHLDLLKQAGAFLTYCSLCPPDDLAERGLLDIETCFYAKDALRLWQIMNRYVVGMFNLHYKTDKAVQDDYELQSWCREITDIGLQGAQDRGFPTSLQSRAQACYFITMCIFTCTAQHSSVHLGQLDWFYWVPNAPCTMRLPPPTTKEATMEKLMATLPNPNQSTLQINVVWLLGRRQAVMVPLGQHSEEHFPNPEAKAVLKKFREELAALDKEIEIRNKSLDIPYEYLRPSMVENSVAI
Summary of the method: (§1)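 Cell-free cytosolic 12-lipoxygenase from Sprague-Dawley rat platelets (0.4 mg/mL), preincubated 5 min at 30 °C with compound in DMSO (≤0.1% final), 25 mM Tris pH 7.4, 1 μM indomethacin, 100 μM glutathione; reaction started with 6 μM [14C]arachidonic acid and quenched with citric acid/NDGA after 3 min. 12-HETE isolated by TLC and counted by scintillation; % inhibition, duplicate.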

[2] = target: T2, Cyclooxygenase (Rattus norvegicus) (UniProt P35355+Q63921); experiment: In vitro inhibitory activity against rat polymorphonuclear leukocyte Prostaglandin G/H synthase at 30 uM; format: protein assay
Summary of the method: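 Homogenate of glycogen-elicited rat peritoneal PMNs in 0.1 M Tris-HCl pH 8.2 with 10 μM NDGA, preincubated 5 min at 37 °C with compound (≤0.1% DMSO). [14C]arachidonic acid (8 μM) added with 4 mM glutathione and epinephrine; 10 min reaction. TxB2 and PGF2α separated by TLC and counted.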

[3] = tested on: 5-lipoxygenase (Cavia porcellus); experiment: In vitro inhibitory activity against polymorphonuclear leukocyte 5-lipoxygenase using guinea pig supernatant at 10 uM
[4] = target: T3, Polyunsaturated fatty acid 5-lipoxygenase (Homo sapiens) (UniProt P09917); experiment: In vitro inhibitory activity against polymorphonuclear leukocyte 5-lipoxygenase in human cell at 10 uM
T3 sequence (whole entry): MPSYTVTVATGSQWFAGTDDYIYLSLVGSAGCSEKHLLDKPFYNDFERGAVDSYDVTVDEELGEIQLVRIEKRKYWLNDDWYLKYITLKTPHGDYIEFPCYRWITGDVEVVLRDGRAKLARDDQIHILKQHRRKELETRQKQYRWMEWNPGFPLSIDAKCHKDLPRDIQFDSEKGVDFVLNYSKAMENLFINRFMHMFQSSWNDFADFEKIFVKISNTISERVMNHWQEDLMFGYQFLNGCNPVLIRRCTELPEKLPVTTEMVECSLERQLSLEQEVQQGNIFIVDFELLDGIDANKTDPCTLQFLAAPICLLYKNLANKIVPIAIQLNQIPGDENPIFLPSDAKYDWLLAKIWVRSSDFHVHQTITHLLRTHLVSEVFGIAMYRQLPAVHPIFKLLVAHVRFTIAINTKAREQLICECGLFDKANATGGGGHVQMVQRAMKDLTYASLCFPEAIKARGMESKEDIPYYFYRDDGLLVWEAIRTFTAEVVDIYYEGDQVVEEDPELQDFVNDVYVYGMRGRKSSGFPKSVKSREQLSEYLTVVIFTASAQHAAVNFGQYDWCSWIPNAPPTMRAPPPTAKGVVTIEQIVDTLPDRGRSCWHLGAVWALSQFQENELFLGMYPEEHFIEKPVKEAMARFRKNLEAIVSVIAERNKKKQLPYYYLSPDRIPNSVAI
Summary of the method: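 Human PMNs from venous blood of a healthy volunteer (EDTA) were purified by dextran sedimentation, a Percoll gradient and NH4Cl red-cell lysis (>90% pure). They were held in Ca/Mg PBS with 1 mg/mL glucose and 1 μM indomethacin, then challenged with A23187 (0.8 μM) and [14C]arachidonic acid (4 μM) for 3 min. 5-HETE was measured by TLC and scintillation counting.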

[5] = tested on: Mus musculus; experiment: In vivo inhibition of mouse ear inflammation; format: functional; design: concentration or dose not given beside the values
Summary of the method: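 Compound or ethanol vehicle applied topically to one ear of male DBA/2J mice 60 min before arachidonic acid (2 mg/ear). […] Groups of 5 mice.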

[6] = tested on: Cavia porcellus; experiment: In vivo inhibitory activity against guinea pig systemic anaphylaxis when administered a compound dose (60 mg/kg) perorally; format: functional; settings: po
Summary of the method: (§2)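 Male Hartley guinea pigs sensitised ip with ovalbumin (2.7 mg/kg) plus LPS adjuvant, then challenged 2 weeks later with 1% ovalbumin aerosol for 30 s. Pretreated with pyrilamine, indomethacin and propranolol 20 min before challenge. Compound given in PEG 400 1 h before challenge.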

[7] = target: T4, Cysteinyl leukotriene receptor 1 (Cavia porcellus, UniProt Q2NNR5); experiment: Activity to bind against [3H]LTD4 radioligand in guinea pig
T4 sequence (Q2NNR5 whole entry): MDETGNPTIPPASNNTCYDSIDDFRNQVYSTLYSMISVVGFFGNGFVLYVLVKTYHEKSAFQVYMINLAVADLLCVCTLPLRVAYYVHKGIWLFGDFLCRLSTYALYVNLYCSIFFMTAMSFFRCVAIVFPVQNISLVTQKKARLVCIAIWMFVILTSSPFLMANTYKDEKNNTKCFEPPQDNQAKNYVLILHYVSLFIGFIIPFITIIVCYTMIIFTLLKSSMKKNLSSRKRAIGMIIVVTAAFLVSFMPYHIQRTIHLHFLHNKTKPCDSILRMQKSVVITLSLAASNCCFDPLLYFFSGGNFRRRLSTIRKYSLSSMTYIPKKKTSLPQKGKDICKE

[8] = target: T5, Cyclooxygenase (Rattus norvegicus, UniProt P35355+Q63921); experiment: In vitro inhibitory activity against polymorphonuclear leukocyte cyclooxygenase; format: protein assay
T5 sequence (P35355 whole entry): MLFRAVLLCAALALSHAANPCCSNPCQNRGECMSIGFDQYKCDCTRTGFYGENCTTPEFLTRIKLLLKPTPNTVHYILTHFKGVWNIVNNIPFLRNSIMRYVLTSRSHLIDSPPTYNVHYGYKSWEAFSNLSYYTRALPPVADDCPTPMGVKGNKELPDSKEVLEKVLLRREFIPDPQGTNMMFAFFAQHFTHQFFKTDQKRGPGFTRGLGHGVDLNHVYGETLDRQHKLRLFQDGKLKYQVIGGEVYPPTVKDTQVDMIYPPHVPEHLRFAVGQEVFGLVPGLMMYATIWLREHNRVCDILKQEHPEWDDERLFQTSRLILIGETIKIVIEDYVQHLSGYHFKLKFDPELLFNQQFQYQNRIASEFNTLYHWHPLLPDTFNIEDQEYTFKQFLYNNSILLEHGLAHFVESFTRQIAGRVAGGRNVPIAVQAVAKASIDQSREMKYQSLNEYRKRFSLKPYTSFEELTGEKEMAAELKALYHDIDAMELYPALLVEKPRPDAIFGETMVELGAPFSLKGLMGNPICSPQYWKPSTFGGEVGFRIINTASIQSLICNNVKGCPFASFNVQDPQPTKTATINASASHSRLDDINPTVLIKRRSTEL
T5 sequence (Q63921 whole entry): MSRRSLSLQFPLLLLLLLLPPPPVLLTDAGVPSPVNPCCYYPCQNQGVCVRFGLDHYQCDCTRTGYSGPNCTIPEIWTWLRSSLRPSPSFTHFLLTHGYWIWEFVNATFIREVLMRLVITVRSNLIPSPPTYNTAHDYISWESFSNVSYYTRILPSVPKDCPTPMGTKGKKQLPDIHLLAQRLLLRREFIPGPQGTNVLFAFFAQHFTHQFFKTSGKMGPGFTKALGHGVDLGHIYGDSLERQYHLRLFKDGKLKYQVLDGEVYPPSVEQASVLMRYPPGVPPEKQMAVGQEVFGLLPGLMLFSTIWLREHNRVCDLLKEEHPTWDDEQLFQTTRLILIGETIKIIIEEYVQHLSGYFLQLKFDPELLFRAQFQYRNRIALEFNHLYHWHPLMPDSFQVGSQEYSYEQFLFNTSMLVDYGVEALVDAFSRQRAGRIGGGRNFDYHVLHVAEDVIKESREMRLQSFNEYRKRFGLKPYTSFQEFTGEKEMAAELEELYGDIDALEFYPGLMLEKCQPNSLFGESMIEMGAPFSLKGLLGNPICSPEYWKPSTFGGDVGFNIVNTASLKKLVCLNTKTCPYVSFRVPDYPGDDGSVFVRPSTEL
Summary of the method: (§3)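 Glycogen-elicited peritoneal PMNs from Sprague-Dawley rats were homogenized at 0 °C in 0.1 M Tris-HCl pH 8.2 with 10 μM NDGA. Compound (DMSO ≤0.1%) was preincubated 5 min at 37 °C, then 8 μM [14C]arachidonic acid with 4 mM glutathione and epinephrine was added for 10 min. TxB2 and PGF2α were measured by TLC and scintillation counting.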

[9] = species on record: Cavia porcellus; experiment: Inhibitory activity against Leukotriene-D4 induced contractions; format: functional
[10] = target: T5, Cyclooxygenase; experiment: In vitro inhibitory activity against rat polymorphonuclear leukocyte cyclooxygenase; format: protein assay; summary of the method: as §3
[11] = species on record: Cavia porcellus; experiment: Inhibitory activity against Leukotriene C4 induced contractions; format: functional
[12] = target: T5, Cyclooxygenase; experiment: (§4) In vitro inhibitory activity against rat polymorphonuclear leukocyte Prostaglandin G/H synthase at 100 uM; format: protein assay; summary of the method: as §3
[13] = target: T6, Polyunsaturated fatty acid 5-lipoxygenase (Rattus norvegicus) (UniProt P12527); experiment: In vitro inhibitory activity against polymorphonuclear leukocyte 5-lipoxygenase in rat cell at 10 uM
T6 sequence (whole entry): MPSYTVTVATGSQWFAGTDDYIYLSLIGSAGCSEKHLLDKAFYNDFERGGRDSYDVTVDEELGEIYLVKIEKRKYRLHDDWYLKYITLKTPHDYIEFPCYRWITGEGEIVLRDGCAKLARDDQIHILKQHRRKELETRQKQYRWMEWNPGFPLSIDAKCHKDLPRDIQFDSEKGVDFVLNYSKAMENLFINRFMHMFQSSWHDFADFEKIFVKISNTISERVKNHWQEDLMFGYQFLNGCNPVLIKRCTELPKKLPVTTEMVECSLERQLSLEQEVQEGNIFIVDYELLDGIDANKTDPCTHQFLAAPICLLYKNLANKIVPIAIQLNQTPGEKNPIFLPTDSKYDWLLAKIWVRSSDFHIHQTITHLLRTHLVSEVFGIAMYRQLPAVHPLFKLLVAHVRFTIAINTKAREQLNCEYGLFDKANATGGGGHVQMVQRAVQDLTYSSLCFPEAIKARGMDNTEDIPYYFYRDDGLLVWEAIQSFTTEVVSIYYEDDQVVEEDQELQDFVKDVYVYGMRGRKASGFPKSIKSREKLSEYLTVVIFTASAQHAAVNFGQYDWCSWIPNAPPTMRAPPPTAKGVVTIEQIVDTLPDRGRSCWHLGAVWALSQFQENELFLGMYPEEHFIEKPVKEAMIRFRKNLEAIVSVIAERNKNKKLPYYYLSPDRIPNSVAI
Summary of the method: (§5)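 Intact glycogen-elicited peritoneal PMNs pooled from 4–5 Sprague-Dawley rats (250 g), preincubated 5 min at 30 °C with compound in DMSO (≤0.1% final) plus 1 μM indomethacin. Challenge with [14C]arachidonic acid (4 μM) and A23187 (0.8 μM) for 3 min. Extraction, TLC, 5-HETE by scintillation counting.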

[14] = target: T7, Polyunsaturated fatty acid 5-lipoxygenase (Homo sapiens, UniProt P09917); experiment: In vitro inhibition of polymorphonuclear leukocyte derived human 5-lipoxygenase
T7 sequence (P09917 whole entry): T3 sequence (whole entry)
Summary of the method: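 PMNs from venous blood of healthy volunteers, isolated by dextran sedimentation and Percoll gradient (>90% pure) and held in Ca/Mg PBS with 1 mg/mL glucose and 1 μM indomethacin. Challenged with calcium ionophore and [14C]arachidonic acid for 3 min. 5-HETE measured by TLC and scintillation counting; IC50 read graphically.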

[15] = target: T1, Arachidonate 12-lipoxygenase (Rattus norvegicus); experiment: In vitro inhibitory activity against rat platelet 12-lipoxygenase at 100 uM; summary of the method: as §1
[16] = target: T8, Polyunsaturated fatty acid 5-lipoxygenase (Rattus norvegicus, UniProt P12527); experiment: In vitro inhibition of rat polymorphonuclear leukocyte 5-lipoxygenase; summary of the method: as §5
T8 sequence (P12527 whole entry): T6 sequence (whole entry)

[17] = target: T2, Cyclooxygenase (Rattus norvegicus); experiment: as §4; format: functional; summary of the method: as §3
[18] = tested on: Cavia porcellus; experiment: In vivo inhibitory activity against guinea pig systemic anaphylaxis when administered a compound dose (200 mg/kg) perorally; format: functional; settings: po; summary of the method: as §2
[19] = target: T5, Cyclooxygenase; experiment: In vitro inhibitory activity against rat polymorphonuclear leukocyte Prostaglandin G/H synthase; format: functional; summary of the method: as §3

SMILES: O=C(Cc1ccc(OCc2ccccc2)cc1)N(O)Cc1ccccc1
Inhibition [5]: 37%
IC50 [14]: 120 nM
inhibition [15]: 47%
IC50 [16]: 100 nM
inhibition [17]: 32%

SMILES: CCCN(O)C(=O)Cc1ccc(OCc2ccccc2)cc1
Inhibition [5]: 82%
IC50 [14]: 160 nM
inhibition in vivo at 200 mg/kg [18]: 0%
IC50 [16]: 100 nM
IC50 [19]: 30000 nM

More lines, main results first:

inhibition [1]: < 10%
inhibition [2]: 24%
inhibition [3]: < 10%
inhibition [4]: 22%
SMILES: O=C(Cc1ccc(OCc2ccccc2)cc1)N(Cc1ccccc1)OCc1ccccc1

Ki [7]: > 100000 nM
IC50 [8]: < 10000 nM
IC50 [9]: 5000 nM
IC50 [10]: 9000 nM
IC50 [11]: 4200 nM
SMILES: CN(O)C(=O)Cc1ccc(OCc2ccccc2)cc1
Inhibition [5]: 65%
inhibition in vivo at 60 mg/kg [6]: 83%

Inhibition [12]: 50%
inhibition [13]: 21%
SMILES: O=C(O)CCCCN(O)C(=O)Cc1ccc(OCc2ccccc2)cc1
